Data set [1] relates to MCF7. The experiment in a line: Cytostatic effect against human MCF7 cells at 10 uM after 72 hrs by crystal violet staining relative to uncreate control. The format is functional. In a few lines:
(§1)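 MCF-7 or MDA-MB-231 cells (ATCC) in DMEM high glucose with 5% FCS, seeded at 7500 cells/mL and grown 3 days at 37 °C, 5% CO2. Compound was added from a DMF or methanol stock and incubated 72 h. Cells were glutardialdehyde-fixed and stained with crystal violet, and the dye was extracted with 70% ethanol for OD 578 nm. T/Ccorr = (T−C0)/(C−C0)×100, where C0 is the OD before treatment. Run 3 times.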

Data set [2] has as its system MDA-MB-231. The experiment in a line: Antiproliferative activity against human MDA-MB-231 cells after 72 hrs by crystal violet staining. Type of data set: functional, cell-based. In a few lines:
as §1

Data set [3] in a line: Half life in PBS buffer at pH 7.4. Type of data set: physicochemical.
For data set [4], the system named is MCF7. As to the kind of experiment: Cytostatic effect against human MCF7 cells at 5 uM after 72 hrs by crystal violet staining relative to uncreate control. The format is functional, cell-based. In a few lines: as §1
In data set [5] the test system is MCF7. The experiment in a line: Cytotoxicity against human MCF7 cells at 5 uM after 72 hrs by crystal violet staining. The format is functional, cell-based. In a few lines:
(§2)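 MCF-7 cells in DMEM high glucose with 5% FCS were seeded at 7500 cells/mL and grown 3 days at 37 °C, 5% CO2. Then exposed 72 h to compound added from a DMF or methanol stock. Biomass was read by crystal violet staining of glutardialdehyde-fixed cells, with 70% ethanol extraction and OD at 578 nm, against untreated control and pre-treatment OD. Three runs per substance.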

Data set [6] has as its system MCF7. The experiment in a line: Cytotoxicity against human MCF7 cells at 1 uM after 72 hrs by crystal violet staining. The format is functional, cell-based. In a few lines: as §2
Data set [7] concerns MCF7. As to the kind of experiment: Cytotoxicity against human MCF7 cells at 10 uM after 72 hrs by crystal violet staining. The format is functional, cell-based. In a few lines:
as §2

The text below walks through data of ChEMBL document CHEMBL1821603, “Bivalent bendamustine and melphalan derivatives as anticancer agents” (Eur J Med Chem, 2011).

The source made the active and inactive calls.

As a reminder, the T/C is the result in the treated group divided by that in the control group, in per cent. In turn, `N[C@@H](Cc1ccc(N(CCCl)CCCl)cc1)C(=O)O` [MELPHALAN] yielded a T/C in data set [1] of 20%. Further, in data set [2], the result was Active.
As to `CC(C)(C)OC(=O)N[C@@H](Cc1ccc(N(CCCl)CCCl)cc1)C(=O)OCCN1C(=O)C=CC1=O`, the outcome in data set [2] was Active.
The term half-life denotes the time needed for the level to fall by half in the phase considered. Low readings indicate rapid decline, high ones slow decline. Consider `Cn1c(CCCC(=O)OCCN2C(=O)C=CC2=O)nc2cc(N(CCCl)CCCl)ccc21`, for which, in data set [3], the half-life is 10 h. Further, the outcome in data set [2] and in data set [4] was Active.
For the compound `Cn1c(CCCC(=O)O)nc2cc(N(CCCl)CCCl)ccc21`, the result in data set [5], in data set [6] and in data set [7] was inactive. Besides, the outcome in data set [2] was Active.
